Results: ChEMBL document CHEMBL1139875, “Discovery of 4-aminobutyric acid derivatives possessing anticonvulsant and antinociceptive activities: a hybrid pharmacophore approach” (2007)
Activity calls are given as the source filed them. No cut-off for these calls is given here.

Columns and labels:
[1] = test system: Rattus norvegicus; assay: Effect on spontaneous pain in Sprague-Dawley rat SNL model assessed as duration of paw withdrawal at 100 mg/kg, ip after 1 hr; assay type: functional; conditions: route intraperitoneal
Procedure, shortened: (§1)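 Rats underwent left L5 spinal nerve ligation (Kim and Chung) under i.p. pentobarbital (65 mg/kg). Spontaneous pain is recorded for 5 min after 10 min acclimatization, as cumulative duration the ipsilateral paw is lifted, excluding locomotor lifts. Dosing is 100 mg/kg i.p. in 30% v/v PEG 400/water, with testing at 0.5–2.5 h. Four rats, mean ± SEM versus predrug, one-way ANOVA with Bonferroni.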

[2] = test system: Rattus norvegicus; assay: Anti-dynamic allodynia effect in Sprague-Dawley rat SNL model assessed as latency to paw withdrawal 100 mg/kg, ip after 0.5 hr; assay type: functional; conditions: route intraperitoneal
Procedure, shortened: (§2)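 Left L5 spinal nerve ligation rats, tested preoperatively and 9 days postoperatively, then given 100 mg/kg i.p. (vehicle 30% v/v PEG 400 in water). After 10 min acclimatization, plantar surface of affected paw stroked mildly with a cotton-bud; paw lift response recorded. n = 4; retested 0.5-2.5 h post-dose.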

[3] = test system: Rattus norvegicus; assay: Anti-cold allodynia effect in Sprague-Dawley rat SNL model assessed as duration of paw withdrawal 100 mg/kg, ip after 2 hrs; assay type: functional; conditions: route intraperitoneal
Procedure, shortened: (§3)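 Left L5 spinal nerve ligation under pentobarbital (65 mg/kg i.p.). Allodynic rats dosed i.p. 100 mg/kg, vehicle 30% v/v PEG 400 in water. Acetone (100-200 µL) misted onto midplantar affected paw after 10 min acclimatization; paw withdrawal duration, mean of three samples at least 3 min apart; n = 4 rats.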

[4] = test system: Rattus norvegicus; assay: Antihyperalgesic effects in Sprague-Dawley rat CCI model assessed as duration of paw withdrawal at 100 mg/kg, ip after 1 hr; assay type: functional; conditions: route intraperitoneal
[5] = test system: Mus musculus; assay: Anticonvulsant activity in Swiss Albino mouse at 300 mg/kg, ip after 0.5 hr by scSTY test; assay type: functional, organism-based; parameters: dose 300 mg/kg
Procedure, shortened: (§4)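 Mice (Swiss, 20-25 g) given i.p. doses of 30, 100 and 300 mg/kg under ADD program protocols, three per group, examined at 0.5 and 4 h in MES, scPTZ, scSTY or scPIC seizure tests. Value is the minimum dose protecting half or more of the mice.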

[6] = test system: Rattus norvegicus; assay: Effect on spontaneous pain in Sprague-Dawley rat SNL model assessed as duration of paw withdrawal at 100 mg/kg, ip after 0.5 hr; assay type: functional; conditions: route intraperitoneal; procedure, shortened: as §1
[7] = test system: Mus musculus; assay: Anticonvulsant activity in Swiss Albino mouse at 300 mg/kg, ip after 4 hrs by MES test; assay type: functional, organism-based; parameters: dose 300 mg/kg; procedure, shortened: as §4
[8] = test system: Mus musculus; assay: Anticonvulsant activity in Swiss Albino mouse at 300 mg/kg, ip after 0.5 hr by scPIC test; assay type: functional, organism-based; parameters: dose 300 mg/kg; procedure, shortened: as §4
[9] = test system: Rattus norvegicus; assay: Antihyperalgesic effects in Sprague-Dawley rat CCI model assessed as duration of paw withdrawal at 100 mg/kg, ip after 2.5 hrs; assay type: functional; conditions: route intraperitoneal
[10] = test system: Rattus norvegicus; assay: Anti-dynamic allodynia effect in Sprague-Dawley rat SNL model assessed as latency to paw withdrawal 100 mg/kg, ip after 2.5 hrs; assay type: functional; conditions: route intraperitoneal; procedure, shortened: as §2
[11] = test system: Mus musculus; assay: Anticonvulsant activity in Swiss Albino mouse at 300 mg/kg, ip after 4 hrs by scPIC test; assay type: functional, organism-based; parameters: dose 300 mg/kg; procedure, shortened: as §4
[12] = test system: Rattus norvegicus; assay: Antihyperalgesic effects in Sprague-Dawley rat CCI model assessed as duration of paw withdrawal at 100 mg/kg, ip after 0.5 hr; assay type: functional; conditions: route intraperitoneal
[13] = test system: Rattus norvegicus; assay: Anti-dynamic allodynia effect in Sprague-Dawley rat SNL model assessed as latency to paw withdrawal 100 mg/kg, ip after 1 hr; assay type: functional; conditions: route intraperitoneal; procedure, shortened: as §2
[14] = test system: Mus musculus; assay: Neurotoxicity in Swiss Albino mouse at 300 mg/kg, ip after 4 hrs by rotarod test; assay type: functional, organism-based; parameters: dose 300 mg/kg
Procedure, shortened: (§5)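 Swiss mice (20-25 g) are trained on an accelerating rotorod (10 rpm, 3.2 cm rod), then injected i.p. at 30, 100 or 300 mg/kg, with three per group. Neurotoxicity means failure to keep equilibrium for at least 1 min in each of three trials, checked at 0.5 and 4 h. The value reported is the minimum dose affecting half or more of the mice.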

[15] = species: Rattus norvegicus; assay: Anti-dynamic allodynic effect in Sprague-Dawley rat CCI model assessed as latency to paw withdrawal after 1.5 hr; assay type: functional
Procedure, shortened: (§6)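 Rats with sciatic nerve chronic constriction injury (pentobarbital 65 mg/kg i.p. anaesthesia), baseline and day 9 testing, then drug per randomization table. After 10 min acclimatization, affected plantar surface stroked mildly with a cotton-bud; paw lift recorded. n = 4; retested 0.5-2.5 h post-dose.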

[16] = test system: Mus musculus; assay: Analgesic activity in Swiss Albino mouse assessed as inhibition of acetic acid-induced writhing responses at 100 mg/kg, ip; assay type: functional; conditions: route intraperitoneal
Procedure, shortened: (§7)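 Mice in groups of six dosed i.p. at 100 mg/kg, controls receiving 30% v/v PEG 400 in water. Writhing induced by i.p. 0.1 mL of 3% v/v acetic acid 1 h after drug. Writhes (abdominal stretch with at least one hind limb extended) counted over 30 min; % inhibition calculated. Mean ± SEM, Student's t test.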

[17] = test system: Rattus norvegicus; assay: Antihyperalgesic effects in Sprague-Dawley rat CCI model assessed as duration of paw withdrawal at 100 mg/kg, ip after 1.5 hrs; assay type: functional; conditions: route intraperitoneal
[18] = species: Rattus norvegicus; assay: Anti-dynamic allodynic effect in Sprague-Dawley rat CCI model assessed as latency to paw withdrawal after 0.5 hr; assay type: functional; procedure, shortened: as §6
[19] = test system: Rattus norvegicus; assay: Anti-cold allodynia effect in Sprague-Dawley rat SNL model assessed as duration of paw withdrawal 100 mg/kg, ip after 2.5 hrs; assay type: functional; conditions: route intraperitoneal; procedure, shortened: as §3
[20] = test system: Rattus norvegicus; assay: Anti-cold allodynia effect in Sprague-Dawley rat SNL model assessed as duration of paw withdrawal 100 mg/kg, ip after 0.5 hr; assay type: functional; conditions: route intraperitoneal; procedure, shortened: as §3
[21] = test system: Mus musculus; assay: Analgesic activity in Swiss Albino mouse assessed as number of acetic acid-induced writhing per 30 min after 100 mg/kg, ip; assay type: functional; conditions: route intraperitoneal; procedure, shortened: as §7
[22] = species: Rattus norvegicus; assay: Anti-dynamic allodynic effect in Sprague-Dawley rat CCI model assessed as latency to paw withdrawal after 1 hr; assay type: functional; procedure, shortened: as §6
[23] = test system: Mus musculus; assay: Anticonvulsant activity in Swiss Albino mouse at 300 mg/kg, ip after 0.5 hr by scPTZ test; assay type: functional, organism-based; parameters: dose 300 mg/kg; procedure, shortened: as §4
[24] = test system: Rattus norvegicus; assay: Anti-cold allodynia effect in Sprague-Dawley rat SNL model assessed as duration of paw withdrawal 100 mg/kg, ip after 1 hrs; assay type: functional; conditions: route intraperitoneal; procedure, shortened: as §3
[25] = test system: Mus musculus; assay: Neurotoxicity in Swiss Albino mouse at 300 mg/kg, ip after 0.5 hr by rotarod test; assay type: functional, organism-based; parameters: dose 300 mg/kg; procedure, shortened: as §5
[26] = test system: Mus musculus; assay: Anticonvulsant activity in Swiss Albino mouse at 300 mg/kg, ip after 0.5 hr by MES test; assay type: functional, organism-based; parameters: dose 300 mg/kg; procedure, shortened: as §4
[27] = species: Rattus norvegicus; assay: Anti-dynamic allodynic effect in Sprague-Dawley rat CCI model assessed as latency to paw withdrawal after 2 hr; assay type: functional; procedure, shortened: as §6
[28] = test system: Rattus norvegicus; assay: Effect on spontaneous pain in Sprague-Dawley rat SNL model assessed as duration of paw withdrawal at 100 mg/kg, ip after 2.5 hrs; assay type: functional; conditions: route intraperitoneal; procedure, shortened: as §1
[29] = test system: Mus musculus; assay: Anticonvulsant activity in Swiss Albino mouse at 300 mg/kg, ip after 4 hrs by scSTY test; assay type: functional, organism-based; parameters: dose 300 mg/kg; procedure, shortened: as §4
[30] = test system: Rattus norvegicus; assay: Effect on spontaneous pain in Sprague-Dawley rat SNL model assessed as duration of paw withdrawal at 100 mg/kg, ip after 2 hrs; assay type: functional; conditions: route intraperitoneal; procedure, shortened: as §1
[31] = test system: Rattus norvegicus; assay: Anti-dynamic allodynia effect in Sprague-Dawley rat SNL model assessed as latency to paw withdrawal 100 mg/kg, ip after 2 hrs; assay type: functional; conditions: route intraperitoneal; procedure, shortened: as §2
[32] = species: Rattus norvegicus; assay: Anti-dynamic allodynic effect in Sprague-Dawley rat CCI model assessed as latency to paw withdrawal after 2.5 hr; assay type: functional; procedure, shortened: as §6
[33] = test system: Rattus norvegicus; assay: Antihyperalgesic effects in Sprague-Dawley rat CCI model assessed as duration of paw withdrawal at 100 mg/kg, ip after 2 hrs; assay type: functional; conditions: route intraperitoneal
[34] = test system: Rattus norvegicus; assay: Effect on spontaneous pain in Sprague-Dawley rat SNL model assessed as duration of paw withdrawal at 100 mg/kg, ip after 1.5 hrs; assay type: functional; conditions: route intraperitoneal; procedure, shortened: as §1
[35] = test system: Rattus norvegicus; assay: Anti-dynamic allodynia effect in Sprague-Dawley rat SNL model assessed as latency to paw withdrawal 100 mg/kg, ip after 1.5 hrs; assay type: functional; conditions: route intraperitoneal; procedure, shortened: as §2
[36] = test system: Rattus norvegicus; assay: Anti-cold allodynia effect in Sprague-Dawley rat SNL model assessed as duration of paw withdrawal 100 mg/kg, ip after 1.5 hrs; assay type: functional; conditions: route intraperitoneal; procedure, shortened: as §3

Q: Which Activity [1] does the source give for O=C(O)CCCNC(=O)N/N=C(\c1ccccc1)c1ccc(Br)cc1 here?
A: The Activity was 28.5 s.

Q: What about the Activity [2] of the same compound?
A: The Activity was 9.8 s.

Q: And the Activity [3]?
A: The Activity was 10.8 s.

Q: What about the Activity [4] of the same compound?
A: The Activity was 8.5 s.

Q: And the Activity [5]?
A: Its Activity is “Active”.

Q: What about the Activity [6] of the same compound?
A: Its Activity is 25.1 s.

Q: What about the Activity [7] of the same compound?
A: Its Activity is “inactive”.

Q: What about the Activity [8] of the same compound?
A: The Activity was “inactive”.

Q: And the Activity [9]?
A: Its Activity is 5.6 s.

Q: What about the Activity [10] of the same compound?
A: The Activity was 10.23 s.

Q: What about the Activity [11] of the same compound?
A: Its Activity is “inactive”.

Q: What about the Activity [12] of the same compound?
A: Its Activity is 20.5 s.

Q: And the Activity [13]?
A: Its Activity is 10.6 s.

Q: What about the Activity [14] of the same compound?
A: The Activity was “inactive”.

Q: And the Activity [15]?
A: Its Activity is 10.6 s.

Q: And the inhibition in vivo at 100 mg/kg [16]?
A: The inhibition in vivo at 100 mg/kg was 89%.

Q: And the Activity [17]?
A: The Activity was 5.1 s.

Q: What about the Activity [18] of the same compound?
A: Its Activity is 11.4 s.

Q: What about the Activity [19] of the same compound?
A: The Activity was 10.2 s.

Q: What about the Activity [20] of the same compound?
A: The Activity was 19.1 s.

Q: And the Activity [21]?
A: Its Activity is 21.

Q: What about the Activity [22] of the same compound?
A: The Activity was 10.3 s.

Q: And the Activity [23]?
A: The Activity was “inactive”.

Q: What about the Activity [24] of the same compound?
A: Its Activity is 23.8 s.

Q: What about the Activity [25] of the same compound?
A: The Activity was “inactive”.

Q: What about the Activity [26] of the same compound?
A: The Activity was “Active”.

Q: What about the Activity [27] of the same compound?
A: The Activity was 10.9 s.

Q: And the Activity [28]?
A: Its Activity is 8.7 s.

Q: And the Activity [29]?
A: Its Activity is “Active”.

Q: And the Activity [30]?
A: Its Activity is 10.1 s.

Q: And the Activity [31]?
A: The Activity was 10.3 s.

Q: And the Activity [32]?
A: Its Activity is 11.3 s.

Q: What about the Activity [33] of the same compound?
A: Its Activity is 7.3 s.

Q: What about the Activity [34] of the same compound?
A: Its Activity is 23.1 s.

Q: And the Activity [35]?
A: The Activity was 10.8 s.

Q: What about the Activity [36] of the same compound?
A: The Activity was 11.8 s.
